Source: PubChem (Broad Institute)
Most compounds without a hit are left out; they make up all but 3.1% or so of the library.
S100A4 inh HTS – blocks human S100A4 binding to myosin IIA peptide; hit rate 0.14% among 360,000; inhibition, % at 10.7 µM; S100A4/TAMRA-MyoIIA peptide fluorescence polarization; AID 652163; P26447;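 active means mean inhibition of at least 70% across replicates, with every replicate also reaching that level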
Target sequence (P26447 whole entry, looked up): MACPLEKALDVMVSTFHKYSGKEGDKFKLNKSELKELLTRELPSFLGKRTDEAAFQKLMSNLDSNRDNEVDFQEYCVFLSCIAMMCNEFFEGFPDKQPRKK
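Material: S100A4 monomer protein | Medium: HEPES pH 7.2 with CaCl2, KCl, NaCl, DTT, Triton | Reagent: Labelled myosin peptide probe, 5 nM | Doses: One dose per compound | Times: 5 min incubation before reading | Benchmarks: Neutral control DMSO, positive control TFP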
Ecoli rRNA inh – inhibitors of bacterial rRNA selective over humanized ribosomes. E. coli WT GFP vs humanized-ribosome RFP mutants, fluorescence, 24 h; hits give low values; DMSO median 0, no signal -100. GFP signal change (wild-type ribosome), % (concentration not given with the values). hit rate 1.6% among 350,000. AID 720706;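 active means significant combined selectivity score with lowered wild-type GFP, culture density cut under 30%, mutant RFP and density less affected; inactive means any of these conditions unmet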
SIRT5 inh – inhibitors of human sirtuin-5 desuccinylase; inhibition, % at 15 µM; Q9NXA8; Purified SirT5, succinyl-peptide AMC, trypsin-coupled fluorescence; hit rate 1.1% among 330,000; AID 652115; in the data active means inhibition above about 15%
Target sequence (Q9NXA8 whole entry, looked up): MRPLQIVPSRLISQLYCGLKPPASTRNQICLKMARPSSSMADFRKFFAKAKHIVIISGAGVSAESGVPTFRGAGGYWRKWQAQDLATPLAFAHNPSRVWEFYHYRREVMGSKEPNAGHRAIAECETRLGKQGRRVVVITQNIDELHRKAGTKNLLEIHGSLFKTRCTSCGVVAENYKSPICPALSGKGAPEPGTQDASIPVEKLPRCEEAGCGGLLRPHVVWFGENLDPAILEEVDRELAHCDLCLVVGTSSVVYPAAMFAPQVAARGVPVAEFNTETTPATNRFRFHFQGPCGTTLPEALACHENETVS
ERAP1 HTS inh – ERAP1 (human) enzyme inhibition; AID 652197; Q9NZ08; inhibition, % at 10.7 µM; recombinant ERAP1, Leu-AMC fluorescence, 60 min; hit rate 0.15% among 340,000;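 active means mean replicate inhibition of at least 30%, or all replicates individually reaching that 30% level; inactive means mean below 30% and not every replicate reaching it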;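 further: 0% = neutral control wells and 100% = L-leucinethiol positive control wells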
CFTR F508del cor – CFTR F508del correction in bronchial cells; CFBE cells, YFP halide quenching; stimulated with forskolin plus potentiator P3; % fluorescence drop versus neutral controls; activity (quench increase), % at 7.58 µM; hit rate 0.36% among 350,000;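 active means mean added fluorescence quench of at least 8% versus neutral control, with both replicates also reaching 8%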;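 further: cells transiently co-express mutant CFTR-F508del with the halide-sensitive YFP; corrector assay measuring rescue of mutant channel to the surface after 24 h compound exposure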
* = called active by the depositor; . = no result given.

SMILES	S100A4 inh HTS	Ecoli rRNA inh	SIRT5 inh	ERAP1 HTS inh	CFTR F508del cor
Cn1c(=O)c2cc(NC(=S)NCc3ccccc3F)ccc2n1Cc1ccccc1	1	4	1	-6	1
COc1cc(-c2noc(CCCC(=O)Nc3ccc(C(N)=O)cc3)n2)cc(OC)c1OC	-3	16	-1	.	3
Cc1ccc2[nH]cc(C(=O)NCc3cccs3)c(=O)c2c1	2	-24*	-2	-2	1
O=C(C[C@H]1CC[C@@H](NS(=O)(=O)c2ccccc2)[C@H](CO)O1)NCCN1CCCCC1	12	0	-4	-3	3
C[C@@H]1CCCCO[C@@H](CN(C)C(=O)Nc2cccc3ccccc23)[C@H](C)CN([C@@H](C)CO)C(=O)c2cc(NC(=O)c3ccccc3)ccc2O1	2	-4	17*	0	-2
COc1ccccc1-c1cnc2c(c1)C(=O)N([C@H](C)CO)C[C@H](C)[C@@H](CN(C)Cc1ccc(C(=O)O)cc1)O2	0	2	1	-3	2
C[C@@H]1CCCCO[C@H](CN(C)S(=O)(=O)c2ccccc2)[C@@H](C)CN([C@@H](C)CO)C(=O)c2cc(NC(=O)C3CCCCC3)ccc2O1	0	1	16*	1	0
Cc1ccc2nc(C3CCN(S(=O)(=O)c4ccc5ccccc5c4)CC3)[nH]c2c1	0	-29*	.	-2	.
C[C@H](CO)N1C[C@H](C)[C@@H](CN(C)S(=O)(=O)c2ccc(F)cc2)Oc2cc(C3=CCCCC3)ccc2S1(=O)=O	8	7	19*	1	1
O=C(NN=C1CCCC1)c1cc(-c2ccc(F)cc2)nc2ccccc12	2	20	-1	-3	-1
O=C(C[C@H]1C[C@H]2c3cc(NC(=O)Nc4ccc(C(F)(F)F)cc4)ccc3O[C@H]2[C@H](CO)O1)NCc1ccccn1	-3	2	0	1	1
COc1ccc([Si](C)(C)[C@H]2[C@H](CCn3cc([C@H](O)c4ccccc4)nn3)O[C@@]3(C(=O)N(Cc4cccc(N5CCOC5=O)c4)c4ccccc43)[C@@H]2C)cc1	-49	.	23*	1	5
C[C@@H]1CCCCO[C@@H](CN(C)Cc2ccc(C(=O)O)cc2)[C@H](C)CN([C@H](C)CO)C(=O)c2cc(NC(=O)Cc3ccccc3)ccc2O1	-4	6	0	0	1
O=C(c1cnccn1)N1CC(=O)N2[C@H](CO)[C@@H](c3ccc(C4=CCCCC4)cc3)[C@@H]2C1	-21	3	28*	-1	0
C[C@@H]1CN([C@@H](C)CO)C(=O)c2c(c3ccccc3n2C)-c2ccccc2CO[C@H]1CN(C)S(=O)(=O)c1ccsc1	5	-1	.	3	2
COc1ccc(CN(C)C[C@H]2Oc3ccc(NS(=O)(=O)c4ccccc4)cc3CC(=O)N([C@@H](C)CO)C[C@H]2C)cc1	0	1	0	-3	1
CC(C)(C)OC(=O)NCCCC[C@H](NC(=O)c1nc[nH]c1C(=O)NCC(=O)OCc1ccccc1)C(=O)OC(C)(C)C	2	1	24*	2	0
CC(=O)N1CC(=O)N2[C@H](CO)[C@@H](c3ccc(-c4cccc(C(=O)N(C)C)c4)cc3)[C@@H]2C1	.	5	0	.	-1
C[C@@H]1CN([C@@H](C)CO)S(=O)(=O)c2ccc(-c3ccncc3)cc2O[C@H]1CN(C)Cc1cccnc1	-34	-6	-3	1	1
Cc1cc2nc(/C=C/c3cccnc3)[nH]c2cc1C	-3	-28*	-104	-36	2
C[C@H]1CN([C@@H](C)CO)C(=O)Cc2cc(NS(=O)(=O)c3cccs3)ccc2O[C@@H]1CN(C)Cc1ccc(-c2ccccc2)cc1	-6	1	15*	-2	1
CCC(C(=O)N1CCOCC1)n1nc(C)c2c(C)n(-c3ccccc3)nc2c1=O (stereo unspecified)	-1	5	6	1	3
COc1ccccc1CNC(=O)Cn1cnnn1	-2	12	-1	2	12*
CO[C@@H]1CN(C)C(=O)c2ccc(NC(=O)C3CC3)cc2OC[C@@H](C)N(C(=O)c2cccnc2)C[C@@H]1C	-3	1	-3	2	-1
O=C(NC1CCCCC1)[C@@H]1[C@@H](CO)[C@@H]2Cn3c(cccc3=O)[C@@H]2N1CCc1ccccc1	-3	-4	-3	-1	1
CN1CCN(C(=O)C[C@@H]2CC[C@@H]3[C@@H](COc4ccc(NC(=O)C5CC5)cc4C(=O)N3C)O2)CC1	-7	3	-8	0	-3
Cc1ccccc1C(=O)NNC(=S)NC(=O)c1cccnc1	4	-24	3	2	1
CCOc1ccc(NC(=O)C(CC)n2nc(C)c3c(C)n(-c4ccccc4)nc3c2=O)cc1 (stereo unspecified)	-3	-23*	2	1	-1
